Experimental data published in ChEMBL document CHEMBL4706506 (Eur J Med Chem, 2020).
Active and inactive are the calls of the source. The calls are words filed in the database; no cut-off is given here.

Legend:
[1] = tested on: HeLa; assay: Antiproliferative activity against human HeLa cells assessed as inhibition of cell proliferation measured after 48 hrs by CCK-8 assay; assay type: functional, cell-based
In short: (§1)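 RPMI-1640 with 10% FBS, 37 °C, 5% CO2. Cells seeded at 1-3 × 10^4/well and exposed to 0.00098–64 μM (nine 4-fold steps) or 0.1% DMSO vehicle for 48 h. CCK-8 then added for 4 h; absorbance read at 450 nm. IC50 taken from dose–response curves; mean ± SD of three independent experiments.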

[2] = tested on: HCT-116; assay: Antiproliferative activity against human HCT-116 cells assessed as inhibition of cell proliferation measured after 48 hrs by CCK-8 assay; assay type: functional, cell-based; conditions: HCT-116, 48 h; in short: as §1
[3] = tested on: B16-F0; assay: Antiproliferative activity against mouse B16-F0 cells assessed as inhibition of cell proliferation measured after 48 hrs by CCK-8 assay; assay type: functional, cell-based; conditions: B16F0, 48 h; in short: as §1
[4] = tested on: A549; assay: Antiproliferative activity against human A549 cells assessed as inhibition of cell proliferation measured after 48 hrs by CCK-8 assay; assay type: functional, cell-based; conditions: A549, 48 h; in short: as §1
[5] = tested on: MCF7; assay: Antiproliferative activity against human MCF7 cells assessed as inhibition of cell proliferation measured after 48 hrs by CCK-8 assay; assay type: functional, cell-based; conditions: MCF7, 48 h
[6] = Inhibition of pig brain tubulin polymerization measured by light scattering based spectrophotometer method; assay type: tissue-based, Sus scrofa
In short: (§2)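 Porcine brain tubulin purified by three assembly/disassembly cycles and phosphocellulose chromatography. Mixed with graded compound concentrations in PEM (100 mM PIPES, 1 mM EGTA, 1 mM MgCl2) with 1 mM GTP and 5% glycerol. Polymerization followed at 37 °C by light scattering at 340 nm; variants ran at 30 °C, or with 5 min preincubation before GTP addition. IC50 reported.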

[7] = Metabolic stability in human liver microsomes assessed as half life in presence of NADPH at 0.5 uM measured after 4 hrs by LC/MS method; assay type: ADME, Microsome
[8] = Binding affinity to pig brain tubulin at 37 degree C preincubated for 5 mins; assay type: tissue-based, Sus scrofa; in short: as §2
[9] = Metabolic stability in mouse liver microsomes assessed as half life in presence of NADPH at 0.5 uM measured after 4 hrs by LC/MS method; assay type: ADME, Microsome
[10] = Binding affinity to pig brain tubulin at 37 degree C without preincubation; assay type: tissue-based, Sus scrofa; in short: as §2
[11] = tested on: MCF7; assay: Induction of cell cycle arrest in human MCF7 cells assessed as accumulation of cells at G2/M phase measured after 48 hrs by FACS Calibur flow cytometry in relative to control; assay type: functional, cell-based
In short: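 MCF-7 cells plated for 24 h, then exposed to compound (5 or 10 nM; DMSO control) for 48 h. Fixed in 70% ethanol at 4 °C for 12 h, then RNase A and propidium iodide staining for 30 min. DNA content measured by flow cytometry.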

[12] = Binding affinity to pig brain tubulin at 30 degree C without preincubation; assay type: tissue-based, Sus scrofa; in short: as §2

IC50 [1] | IC50 [2] | IC50 [3] | IC50 [4] | IC50 [5] | IC50 [6] | half-life at 0.5 µM [7] | IC50 [8] | half-life at 0.5 µM [9] | IC50 [10] | IC50 [12] | Structure (SMILES) | Activity [11]
> 10000 nM | > 10000 nM | > 10000 nM | > 10000 nM | > 10000 nM | – | – | – | – | – | – | COc1cc(-c2cc3nccc(-c4cc(OC)c(OC)c(OC)c4)n3n2)cc(OC)c1OC | –
4230 nM | 6150 nM | 2220 nM | 5730 nM | 1080 nM | – | – | – | – | – | – | COc1cc(-c2ccnc3cc(-c4cccc(C)c4)nn23)cc(OC)c1OC | –
> 10000 nM | > 10000 nM | > 10000 nM | > 10000 nM | > 10000 nM | – | – | – | – | – | – | COc1cc(-c2ccnc3cc(-c4ccc(C(C)(C)C)cc4)nn23)cc(OC)c1OC | –
283 nM | 251 nM | 88 nM | 138 nM | 27 nM | – | – | – | – | – | – | COc1ccc(-c2cc3nccc(-c4cc(OC)c(OC)c(OC)c4)n3n2)cc1N | –
> 10000 nM | > 10000 nM | > 10000 nM | > 10000 nM | > 10000 nM | – | – | – | – | – | – | COc1cc(-c2ccnc3cc(-c4cccc(C#N)c4)nn23)cc(OC)c1OC | –
19 nM | 39 nM | 48 nM | 15 nM | 3 nM | 6700 nM | 20 min | 5700 nM | 7 min | 6700 nM | 6400 nM | COc1cc(-c2ccnc3cc(-c4ccc5c(ccn5C)c4)nn23)cc(OC)c1OC | Active
399 nM | 762 nM | 185 nM | 1340 nM | 95 nM | – | – | – | – | – | – | COc1cc(-c2ccnc3cc(-c4cn(C)c5ccccc45)nn23)cc(OC)c1OC | –
3770 nM | 5720 nM | 3070 nM | 2060 nM | 268 nM | – | – | – | – | – | – | COc1cc(-c2ccnc3cc(-c4cn(C(=O)OC(C)(C)C)c5ccccc45)nn23)cc(OC)c1OC | –
195 nM | 35 nM | 40 nM | 29 nM | 85 nM | – | – | – | – | – | – | COc1cc(-c2ccnc3cc(-c4c[nH]c5ccccc45)nn23)cc(OC)c1OC | –
1810 nM | 4390 nM | 3930 nM | 4100 nM | 5230 nM | – | – | – | – | – | – | COc1cc(-c2ccnc3cc(-c4ccc(C(C)=O)cc4)nn23)cc(OC)c1OC | –
378 nM | 2050 nM | 702 nM | 1100 nM | 44 nM | – | – | – | – | – | – | COc1cc(-c2ccnc3cc(-c4ccc(N(C)C)cc4)nn23)cc(OC)c1OC | –
> 10000 nM | > 10000 nM | > 10000 nM | > 10000 nM | > 10000 nM | – | – | – | – | – | – | COc1ccc(-c2cc3nccc(-c4cc(OC)c(OC)c(OC)c4)n3n2)cc1[N+](=O)[O-] | –
160 nM | 1530 nM | 1800 nM | 643 nM | 242 nM | – | – | – | – | – | – | CCn1c2ccccc2c2cc(-c3cc4nccc(-c5cc(OC)c(OC)c(OC)c5)n4n3)ccc21 | –
> 10000 nM | > 10000 nM | > 10000 nM | > 10000 nM | > 10000 nM | – | – | – | – | – | – | COc1cc(-c2ccnc3cc(-c4ccc(N5CCOCC5)cc4)nn23)cc(OC)c1OC | –
241 nM | 261 nM | 391 nM | 272 nM | 26 nM | – | – | – | – | – | – | COc1cc(-c2ccnc3cc(-c4ccc(C)c(C)c4)nn23)cc(OC)c1OC | –
5210 nM | 2160 nM | 4780 nM | 3520 nM | 4580 nM | – | – | – | – | – | – | Cn1ccc2cc(-c3cc4nccc(-c5ccc(F)cc5)n4n3)ccc21 | –
> 10000 nM | > 10000 nM | > 10000 nM | > 10000 nM | > 10000 nM | – | – | – | – | – | – | COc1cc(-c2ccnc3c(-c4c[nH]c5ccccc45)cnn23)cc(OC)c1OC | –
> 10000 nM | > 10000 nM | > 10000 nM | > 10000 nM | > 10000 nM | – | – | – | – | – | – | CCOC(=O)c1ccc(-c2cc3nccc(-c4cc(OC)c(OC)c(OC)c4)n3n2)cc1 | –
